Results from different studies.
Lines come from different studies, so protocols differ. ≈ marks a conversion by molar mass, not a printed value.

Compound | target or system | assay | system | conditions | measurement | result
CNc1ncc2c(/C=C/C(=O)N3CCC(N(C)C)CC3)nn(CC3CCCC3)c2n1 | OE33 | cell growth or viability, resazurin |  | 5 days | EC50 | 15000 nM
CN(C)c1cc(NC(=O)Cc2ccncn2)c(O)c2c1C[C@H]1C[C@H]3[C@H](N(C)C)C(O)=C(C(N)=O)C(=O)[C@@]3(O)C(O)=C1C2=O | Mycobacterium tuberculosis | microbial growth, broth dilution | H37RV | 7 days, pH 7.4 | MIC | 0.8 µg/mL (≈ 1.35 µM)
Nc1ncnc2c1c(/C=C/C(=O)N1CCC(c3ccccc3)CC1)nn2CC1CCCC1 | OE33 | cell growth or viability, resazurin |  | 5 days | EC50 | > 30000 nM
CC(C)(C)c1cnc(CSc2cnc(NC(=O)C3CCN(CCCCCCCCSc4cccc5c4CN(C4CCC(=O)NC4=O)C5=O)CC3)s2)o1 (stereo not drawn) | HH | cell growth or viability, CCK-8 |  | 10 nM | viability | 99.7%
CN(C)c1ccc(O)c2c1C[C@H]1C[C@H]3[C@H](N(C)C)C(O)=C(C(N)=O)C(=O)[C@@]3(O)C(O)=C1C2=O | Mycobacterium tuberculosis | microbial growth, broth dilution | H37RV | 7 days, pH 7.4 | MIC | 0.2 µg/mL (≈ 0.437 µM)
CC(=NNC(=O)c1ccc(N)cc1)c1ccc(Nc2nnc(-c3ccc(Cl)cc3)c3ccccc23)cc1 | HepG2 | cell growth or viability, MTT |  | 0.312 µM, 24 h | viability | 98.2%
CN(C)c1cc(NC(=O)Cc2ccccc2)c(O)c2c1C[C@H]1C[C@H]3[C@H](N(C)C)C(O)=C(C(N)=O)C(=O)[C@@]3(O)C(O)=C1C2=O | Mycobacterium tuberculosis | microbial growth, broth dilution | H37RV | 7 days, pH 7.4 | MIC | 3.1 µg/mL (≈ 5.25 µM)
O=C(Nc1ccc(Oc2nnc(-c3ccc(Cl)cc3)c3ccccc23)cc1)c1ccccc1 | HepG2 | cell growth or viability, MTT |  | 0.156 µM | cell death | 45.6%
CNc1ncc2c(/C=C/C(=O)N3CCC(OC)CC3)nn(Cc3ccc(C)cc3)c2n1 | OE33 | cell growth or viability, resazurin |  | 5 days | EC50 | 2490 nM
C=CC(=O)NC1CCN(c2ncc3ncnc(Nc4ccc(Oc5ccc6c(c5)ncn6C)c(C)c4)c3n2)CC1 | PANC-03-27 | cell growth or viability |  |  | EC50 | 33.3 nM
S=C(Nc1ccccc1)Nc1ccc(Oc2nnc(-c3ccc(Cl)cc3)c3ccccc23)cc1 | HepG2 | cell growth or viability, MTT |  | 10 µM, 24 h | viability | 2.77%
CN(C)c1cc(NC(=O)CCc2ccccc2)c(O)c2c1C[C@H]1C[C@H]3[C@H](N(C)C)C(O)=C(C(N)=O)C(=O)[C@@]3(O)C(O)=C1C2=O | Mycobacterium tuberculosis | microbial growth, broth dilution | H37RV | 7 days, pH 7.4 | MIC | 12.5 µg/mL (≈ 20.7 µM)
